# Measurements gathered from unrelated publications.
# Each line is one published result; the experiments were not run side by side.
# Cell line: SW-620
Structure (SMILES),observed,method,tested at,time,setting,measurement,result
COc1ccc(C(=O)/C=C/c2ccccc2Br)cc1S(N)(=O)=O,cell growth or viability,SRB,,48 h,,GI50,1800 nM
O=C(/C=C/c1ccc2c(=O)n(CCCl)cnc2c1)NO,cell growth or viability,SRB,,48 h,,IC50,5640 nM
Cn1cc(-c2ccc(-c3cncc(Cl)c3N3CCC4(CCNC4=O)CC3)cc2)cn1,colony formation,,,14 days,3D culture,GI50,140 nM
COc1ccc(C(=O)/C=C/c2cccnc2)cc1S(N)(=O)=O,cell growth or viability,SRB,10 µM,,,inhibition,87%
O=C(/C=C/c1ccc2c(=O)n(Cc3ccc(Cl)cc3)cnc2c1)NO,cell growth or viability,SRB,,48 h,,IC50,671 nM
COc1cccc2c1C(=O)c1c(O)c3c(c(O)c1C2=O)C[C@@](O)(C(=O)CO)C[C@@H]3O[C@H]1C[C@H](N)[C@H](O)[C@H](C)O1,cell growth or viability,MTT,,48 h,,IC50,2.57 µg/mL
COc1ccc(C(=O)/C=C/c2cccc(Cl)c2Cl)cc1S(N)(=O)=O,cell growth or viability,SRB,10 µM,,,inhibition,147%
Cc1ccc(Cn2cnc3ccc(/C=C/C(=O)NO)cc3c2=O)cc1,cell growth or viability,SRB,,48 h,,IC50,1430 nM
COc1ccc(C(=O)/C=C/c2ccc3ccccc3c2)cc1S(N)(=O)=O,cell growth or viability,SRB,,48 h,,GI50,1800 nM
O=C(O)C[C@H](O)C[C@H](O)/C=C/c1c(C2CC2)nc2ccccc2c1-c1ccc(F)cc1,cell growth or viability,SRB,,72 h,,IC50,0.54 µg/mL
COc1cccc(Oc2ccccc2NC(=O)CNC(=O)c2cccc3ccccc23)c1,cell growth or viability,SRB,,48 h,,GI50,166 nM
CC(C)n1c(/C=C/C(O)CC(O)CC(=O)O)c(-c2ccc(F)cc2)c2ccccc21 (centres unmarked),cell growth or viability,SRB,,72 h,,IC50,0.49 µg/mL
CC(=O)Nc1cccc(-n2c(=O)n(C3CC3)c(=O)c3c(Nc4ccc(I)cc4F)n(C)c(=O)c(C)c32)c1,cell growth or viability,resazurin,780 pM,72 h,,viability,71.7%
O=C(/C=C/c1ccc2c(=O)n(Cc3ccccc3F)cnc2c1)NO,cell growth or viability,SRB,,48 h,,IC50,1770 nM
S=C([S][Au-][P+](CCCCCC[P+]([Au-][S]C(=S)n1cccn1)(c1ccccc1)c1ccccc1)(c1ccccc1)c1ccccc1)n1cccn1,cell growth or viability,,,,,GI50,4490 nM
O=C(/C=C/c1ccc2c(=O)n(Cc3ccccc3)cnc2c1)NO,cell growth or viability,SRB,,48 h,,IC50,1130 nM
CC(C)C[C@H](NC(=O)[C@H](Cc1ccccc1)NC(=O)c1cnccn1)B(O)O,cell growth or viability,ATP luminescence,,,,IC50,9 nM
